Key:
[1] = Genotoxicity in Salmonella typhimurium TA1535 harboring pSK1002 assessed as umu gene induction at 0.0005 mg/ml in absence of Sprague-Dawley rat liver S9 fraction after by SOS/umu assay relative to control; format: toxicity, organism-based; conditions: salmonella enterica subsp. enterica serovar typhimurium, read-out: FC
[2] = Genotoxicity in Salmonella typhimurium TA1535 harboring pSK1002 assessed as survival at 0.001 mg/ml in absence of Sprague-Dawley rat liver S9 fraction after by SOS/umu assay relative to control; format: toxicity, organism-based; conditions: salmonella enterica subsp. enterica serovar typhimurium, read-out: Survival
[3] = Genotoxicity in Salmonella typhimurium TA1535 harboring pSK1002 assessed as survival at 0.0005 mg/ml in absence of Sprague-Dawley rat liver S9 fraction after by SOS/umu assay relative to control; format: toxicity, organism-based; conditions: salmonella enterica subsp. enterica serovar typhimurium, read-out: Survival
[4] = Cytotoxicity against human HepG2A16 cells by MTT assay; format: cell-based; conditions: HepG2A16 cells
Method in brief: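 MTT viability assay on HepG2-A16 cells, giving CC50 values.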

[5] = Solubility of the compound in DSPC:cholesterol:DSPE-PEG2000-Mal:DOPE-Rho lipid mixture at 250 uM; format: physicochemical
Method in brief: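 Compound added at 250 µM drug to the initial liposome lipid mixture (10 mM total lipid); precipitation and UV-visible absorbance above 300 nm assessed after encapsulation, removal of unencapsulated material and extraction with 1% w/v SDS in RPMI-A.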

[6] = Genotoxicity in Salmonella typhimurium TA1535 harboring pSK1002 assessed as survival at 0.004 mg/ml in presence of Sprague-Dawley rat liver S9 fraction after by SOS/umu assay relative to control; format: toxicity, organism-based; conditions: salmonella enterica subsp. enterica serovar typhimurium, read-out: Survival
[7] = Genotoxicity in Salmonella typhimurium TA1535 harboring pSK1002 assessed as survival at 0.002 mg/ml in absence of Sprague-Dawley rat liver S9 fraction after by SOS/umu assay relative to control; format: toxicity, organism-based; conditions: salmonella enterica subsp. enterica serovar typhimurium, read-out: Survival
[8] = system: Plasmodium falciparum; assay: Antiplasmodial activity against chloroquine-sensitive Plasmodium falciparum 3D7 by [3H]-hypoxanthine incorporation assay; format: functional, organism-based; conditions: Plasmodium falciparum, 3D7
Method in brief: (§1)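 Blood-stage P. falciparum 3D7 and FCR-3 were tested by a modified [3H]-hypoxanthine incorporation assay. Chloroquine was the reference in all runs.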

[9] = system: Plasmodium falciparum; assay: Antiplasmodial activity against multidrug-resistant Plasmodium falciparum FCR-3 by [3H]-hypoxanthine incorporation assay; format: functional, organism-based, FCR-3/Gambia; conditions: Plasmodium falciparum, FCR-3/Gambia; method in brief: as §1
[10] = Genotoxicity in Salmonella typhimurium TA1535 harboring pSK1002 assessed as umu gene induction at 0.004 mg/ml in presence of Sprague-Dawley rat liver S9 fraction after by SOS/umu assay relative to control; format: toxicity, organism-based; conditions: salmonella enterica subsp. enterica serovar typhimurium, read-out: FC
[11] = Genotoxicity in Salmonella typhimurium TA1535 harboring pSK1002 assessed as survival at 0.001 mg/ml in presence of Sprague-Dawley rat liver S9 fraction after by SOS/umu assay relative to control; format: toxicity, organism-based; conditions: salmonella enterica subsp. enterica serovar typhimurium, read-out: Survival
[12] = Genotoxicity in Salmonella typhimurium TA1535 harboring pSK1002 assessed as survival at 0.0002 mg/ml in presence of Sprague-Dawley rat liver S9 fraction after by SOS/umu assay relative to control; format: toxicity, organism-based; conditions: salmonella enterica subsp. enterica serovar typhimurium, read-out: Survival
[13] = Selectivity index, ratio of CC50 for human HepG2A16 cells by MTT assay to IC50 for multidrug-resistant Plasmodium falciparum FCR-3; format: toxicity; conditions: HepG2A16 cells, read-out: Ratio CC50/IC50
Method in brief: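 HepG2-A16 human hepatoma cells were tested by MTT viability assay to give CC50. Blood-stage activity was measured against the multidrug-resistant P. falciparum FCR-3 strain by [3H]-hypoxanthine incorporation to give IC50. SI = CC50 HepG2 / FCR-3 IC50.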

[14] = Genotoxicity in Salmonella typhimurium TA1535 harboring pSK1002 assessed as umu gene induction at 0.0002 mg/ml in absence of Sprague-Dawley rat liver S9 fraction after by SOS/umu assay relative to control; format: toxicity, organism-based; conditions: salmonella enterica subsp. enterica serovar typhimurium, read-out: FC
[15] = Genotoxicity in Salmonella typhimurium TA1535 harboring pSK1002 assessed as umu gene induction at 0.002 mg/ml in absence of Sprague-Dawley rat liver S9 fraction after by SOS/umu assay relative to control; format: toxicity, organism-based; conditions: salmonella enterica subsp. enterica serovar typhimurium, read-out: FC
[16] = Genotoxicity in Salmonella typhimurium TA1535 harboring pSK1002 assessed as umu gene induction at 0.001 mg/ml in presence of Sprague-Dawley rat liver S9 fraction after by SOS/umu assay relative to control; format: toxicity, organism-based; conditions: salmonella enterica subsp. enterica serovar typhimurium, read-out: FC
[17] = Genotoxicity in Salmonella typhimurium TA1535 harboring pSK1002 assessed as umu gene induction at 0.0002 mg/ml in presence of Sprague-Dawley rat liver S9 fraction after by SOS/umu assay relative to control; format: toxicity, organism-based; conditions: salmonella enterica subsp. enterica serovar typhimurium, read-out: FC
[18] = Genotoxicity in Salmonella typhimurium TA1535 harboring pSK1002 assessed as umu gene induction at 0.001 mg/ml in absence of Sprague-Dawley rat liver S9 fraction after by SOS/umu assay relative to control; format: toxicity, organism-based; conditions: salmonella enterica subsp. enterica serovar typhimurium, read-out: FC
[19] = Genotoxicity in Salmonella typhimurium TA1535 harboring pSK1002 assessed as survival at 0.0005 mg/ml in presence of Sprague-Dawley rat liver S9 fraction after by SOS/umu assay relative to control; format: toxicity, organism-based; conditions: salmonella enterica subsp. enterica serovar typhimurium, read-out: Survival
[20] = Genotoxicity in Salmonella typhimurium TA1535 harboring pSK1002 assessed as umu gene induction at 0.002 mg/ml in presence of Sprague-Dawley rat liver S9 fraction after by SOS/umu assay relative to control; format: toxicity, organism-based; conditions: salmonella enterica subsp. enterica serovar typhimurium, read-out: FC
[21] = Genotoxicity in Salmonella typhimurium TA1535 harboring pSK1002 assessed as umu gene induction at 0.004 mg/ml in absence of Sprague-Dawley rat liver S9 fraction after by SOS/umu assay relative to control; format: toxicity, organism-based; conditions: salmonella enterica subsp. enterica serovar typhimurium, read-out: FC
[22] = Genotoxicity in Salmonella typhimurium TA1535 harboring pSK1002 assessed as survival at 0.002 mg/ml in presence of Sprague-Dawley rat liver S9 fraction after by SOS/umu assay relative to control; format: toxicity, organism-based; conditions: salmonella enterica subsp. enterica serovar typhimurium, read-out: Survival
[23] = Genotoxicity in Salmonella typhimurium TA1535 harboring pSK1002 assessed as survival at 0.004 mg/ml in absence of Sprague-Dawley rat liver S9 fraction after by SOS/umu assay relative to control; format: toxicity, organism-based; conditions: salmonella enterica subsp. enterica serovar typhimurium, read-out: Survival
[24] = Genotoxicity in Salmonella typhimurium TA1535 harboring pSK1002 assessed as umu gene induction at 0.0005 mg/ml in presence of Sprague-Dawley rat liver S9 fraction after by SOS/umu assay relative to control; format: toxicity, organism-based; conditions: salmonella enterica subsp. enterica serovar typhimurium, read-out: FC
[25] = Genotoxicity in Salmonella typhimurium TA1535 harboring pSK1002 assessed as survival at 0.0002 mg/ml in absence of Sprague-Dawley rat liver S9 fraction after by SOS/umu assay relative to control; format: toxicity, organism-based; conditions: salmonella enterica subsp. enterica serovar typhimurium, read-out: Survival
[26] = Genotoxicity in Salmonella typhimurium TA1535 harboring pSK1002 assessed as umu gene induction at 0.016 mg/ml in absence of Sprague-Dawley rat liver S9 fraction after by SOS/umu assay relative to control; format: toxicity, organism-based; conditions: salmonella enterica subsp. enterica serovar typhimurium, read-out: FC
[27] = Genotoxicity in Salmonella typhimurium TA1535 harboring pSK1002 assessed as survival at 0.008 mg/ml in absence of Sprague-Dawley rat liver S9 fraction after by SOS/umu assay relative to control; format: toxicity, organism-based; conditions: salmonella enterica subsp. enterica serovar typhimurium, read-out: Survival
[28] = Genotoxicity in Salmonella typhimurium TA1535 harboring pSK1002 assessed as umu gene induction at 0.008 mg/ml in absence of Sprague-Dawley rat liver S9 fraction after by SOS/umu assay relative to control; format: toxicity, organism-based; conditions: salmonella enterica subsp. enterica serovar typhimurium, read-out: FC
[29] = Genotoxicity in Salmonella typhimurium TA1535 harboring pSK1002 assessed as survival at 0.008 mg/ml in presence of Sprague-Dawley rat liver S9 fraction after by SOS/umu assay relative to control; format: toxicity, organism-based; conditions: salmonella enterica subsp. enterica serovar typhimurium, read-out: Survival
[30] = Genotoxicity in Salmonella typhimurium TA1535 harboring pSK1002 assessed as umu gene induction at 0.008 mg/ml in presence of Sprague-Dawley rat liver S9 fraction after by SOS/umu assay relative to control; format: toxicity, organism-based; conditions: salmonella enterica subsp. enterica serovar typhimurium, read-out: FC
[31] = Genotoxicity in Salmonella typhimurium TA1535 harboring pSK1002 assessed as survival at 0.016 mg/ml in presence of Sprague-Dawley rat liver S9 fraction after by SOS/umu assay relative to control; format: toxicity, organism-based; conditions: salmonella enterica subsp. enterica serovar typhimurium, read-out: Survival
[32] = Genotoxicity in Salmonella typhimurium TA1535 harboring pSK1002 assessed as survival at 0.016 mg/ml in absence of Sprague-Dawley rat liver S9 fraction after by SOS/umu assay relative to control; format: toxicity, organism-based; conditions: salmonella enterica subsp. enterica serovar typhimurium, read-out: Survival
[33] = Genotoxicity in Salmonella typhimurium TA1535 harboring pSK1002 assessed as umu gene induction at 0.016 mg/ml in presence of Sprague-Dawley rat liver S9 fraction after by SOS/umu assay relative to control; format: toxicity, organism-based; conditions: salmonella enterica subsp. enterica serovar typhimurium, read-out: FC

SMILES	fold induction at 0.0005 mg/ml [1]	viability at 0.001 mg/ml [2]	viability at 0.0005 mg/ml [3]	CC50 [4]	solubility [5]	viability at 0.004 mg/ml [6]	viability at 0.002 mg/ml [7]	IC50 [8]	IC50 [9]	fold induction at 0.004 mg/ml [10]	viability at 0.001 mg/ml [11]	viability at 0.0002 mg/ml [12]	selectivity ratio [13]	fold induction at 0.0002 mg/ml [14]	fold induction at 0.002 mg/ml [15]	fold induction at 0.001 mg/ml [16]	fold induction at 0.0002 mg/ml [17]	fold induction at 0.001 mg/ml [18]	viability at 0.0005 mg/ml [19]	fold induction at 0.002 mg/ml [20]	also measured
OC(CCN1CCN(C(c2ccccc2)c2ccccc2)CC1)c1ccc(F)c(Cl)c1 (stereo not drawn)	0.9	105%	117%	269 µM	Insoluble	87.7%	103%	5.11 µM	1390 nM	1.2	91.4%	92.3%	194	0.8	1	0.5	1	1	97.7%	1.1	fold induction at 0.004 mg/ml [21]: 0.8; viability at 0.002 mg/ml [22]: 73.1%; viability at 0.004 mg/ml [23]: 119%; fold induction at 0.0005 mg/ml [24]: 0.9; viability at 0.0002 mg/ml [25]: 110%
OC(CCN1CCN(C(c2ccccc2)c2ccccc2)CC1)c1ccc(Cl)cc1 (stereo not drawn)	0.9	106%	110%	462 µM	Insoluble	89.5%	108%	24.9 µM	3930 nM	1	96.7%	96.4%	118	1	1	0.6	1	1.1	94.3%	0.7	fold induction at 0.016 mg/ml [26]: 0.9; viability at 0.008 mg/ml [27]: 125%; fold induction at 0.008 mg/ml [28]: 0.9; viability at 0.008 mg/ml [29]: 98.8%; fold induction at 0.008 mg/ml [30]: 0.9; viability at 0.016 mg/ml [31]: 86.6%; fold induction at 0.004 mg/ml [21]: 1; viability at 0.016 mg/ml [32]: 112%; fold induction at 0.016 mg/ml [33]: 1.1; viability at 0.002 mg/ml [22]: 88.9%; viability at 0.004 mg/ml [23]: 102%; fold induction at 0.0005 mg/ml [24]: 0.6; viability at 0.0002 mg/ml [25]: 105%
